Bioassay records from PubChem.
CHO parental Ca: ATP-evoked calcium signal inhibitors, parental CHO, primary screen, counter-screen for OX1R antagonist project, cell-based, fluorescence, Fluo-8 calcium dye; inhibition, % at 5.6 µM; AID 463079, 2010; parental CHO-K1, ATP-induced calcium, Fluo-8 fluorescence; 0.63% of 330,000 active;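 active means inhibition above that plate's mean sample inhibition plus 3 SD, cut at about 26% in these data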;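 further: 0% = ATP-challenged DMSO wells and 100% = DMSO wells without ATP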
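Test system: untransfected parental CHO cell line; also added: ATP stimulus; dosing: 5.6 µM, single dose; signal: calcium-sensitive Fluo-8 fluorescence; measure: percent inhibition of ATP-evoked calcium rise, normalized to controls; benchmarks: low control ATP plus DMSO, high control DMSO only; replication: one well per compound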
OX1R antag-1: OX1R (HCRTR1) antagonists, primary screen, fluorescence, CHO/OX1R cells, Fluo-8 calcium, orexin A; 0.43% of 330,000 active; AID 434989, 2010; Fluo-8 calcium fluorescence; inhibition, % at 5 µM;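 active means inhibition above its plate's threshold, mean inhibition of all tested compounds on the plate plus 3 SD, cut at about 37% in these data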;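 further: 0% = orexin A challenge wells and 100% = SB-334867-A antagonist wells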
OX1R antag-2: antagonists of human orexin 1 receptor (OX1R); Orexin/Hypocretin receptor type 1 (Homo sapiens), O43613; OX1R-expressing cells, FRET antagonist read-out; inhibition, % at 6.6 µM; 1.8% of 330,000 active; AID 485270, 2010; in the data active means inhibition mostly above about 38%, no sharp cut-off; inactive means mostly below about 40%;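 further: 0% = agonist challenge alone and 100% = reference antagonist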
EP2 antag: human EP2 receptor antagonists, primary screen, TR-FRET cAMP, C6 glioma cells | 0.52% of 260,000 active | inhibition, % at 25 µM | C6 glioma cells expressing human EP2; cells stimulated with saturating PGE2 | Prostaglandin E2 receptor EP2 subtype (Homo sapiens), P43116;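 active means percent inhibition above 40 after rounding to a whole number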;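 further: rat C6 glioma host cells with rolipram phosphodiesterase inhibitor present; the protocol text gives 20 µM as final concentration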
Target sequence (P43116 whole entry, looked up): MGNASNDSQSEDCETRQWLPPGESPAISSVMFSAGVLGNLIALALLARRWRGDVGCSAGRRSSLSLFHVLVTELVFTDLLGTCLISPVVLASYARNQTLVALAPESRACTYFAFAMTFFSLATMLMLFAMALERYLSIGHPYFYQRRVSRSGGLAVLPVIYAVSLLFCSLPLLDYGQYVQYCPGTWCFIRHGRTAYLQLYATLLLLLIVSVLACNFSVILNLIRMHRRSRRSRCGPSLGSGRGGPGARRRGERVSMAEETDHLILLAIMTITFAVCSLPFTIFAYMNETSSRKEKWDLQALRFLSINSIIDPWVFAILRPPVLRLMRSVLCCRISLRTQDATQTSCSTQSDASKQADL
EP2 modulator: EP2 receptor modulators, cAMP readout, primary screen, cell-based, HTRF cAMP, PGE2 stimulation | Prostaglandin E2 receptor EP2 subtype (Homo sapiens), P43116 | EP2-expressing cells, cAMP HTRF FRET, PGE2 co-stimulation | induction, % at 25 µM | 0.83% of 260,000 active | AID 940, 2007;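 active means compounds whose cAMP rise, as percent of the full-agonist control response, exceeds 60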;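 further: rat C6 glioma line stably carrying human EP2 under a CMV promoter; the protocol text gives 20 µM as final concentration; 100% = response of wells given 1 µM PGE2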
GPR7 antagonist: GPR7 receptor antagonists, primary screen, cell-based, fluorescence, single concentration | Neuropeptides B/W receptor type 1 (Homo sapiens), P48145 | GPR7-expressing cells, fluorescence antagonist assay | inhibition, % at 4.4 µM | 1.1% of 290,000 active; in the data active means inhibition above about 16%, passing the limit was not always enough;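 further: cells stimulated with the agonist NPW; 0% = agonist with vehicle and 100% = vehicle without agonist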
* hit, by the source's call; · = no result shown. Only some compounds are listed: those with a hit (about 3.7% of all), similar ones and a draw of the others.

SMILES	CHO parental Ca	OX1R antag-1	OX1R antag-2	EP2 antag	EP2 modulator	GPR7 antagonist
COc1cc(/C=C2\CCCc3c2nc2ccccc2c3C(=O)O)cc(OC)c1O	-5	-13	10	9	-14	-3
Cc1ccc(S(=O)(=O)NCCC(=O)N2CCN(c3ccccc3)CC2)cc1C	-17	-12	8	·	·	·
c1ccc([C@H](c2cccc3c2ccc2ccccc23)[C@H](c2ccccc2)c2cccc3c2ccc2ccccc23)cc1	·	·	·	41*	8	·
O=C1C2C3C=CC(CO)(O3)C2C(=O)N1c1ccc(-c2ccccc2)cc1 (stereo unspecified)	61*	30	16	10	·	-4
O=C(NNS(=O)(=O)c1cc(Cl)cc(Cl)c1)c1sccc1-n1cccc1	-25	0	69*	5	-5	-10
CCCCCCCc1nc2c(=O)n(C)c3ccccc3c2o1	-4	-6	11	7	70*	-2
Clc1ccc(-c2n[nH]c3c2CCC3)c(Cl)c1	1	-22	9	10	10	-3
CN1CCC[C@H]1c1cccnc1.O=C(O)c1ccccc1O.O=C([OH2+])c1ccccc1O.O=C([OH2+])c1ccccc1O.O=C([OH2+])c1ccccc1O.[Mn]	·	·	·	42*	31	·
Cc1ccccc1NC(=S)NCc1ccc(F)cc1	-3	-13	8	·	·	-6
C=CCn1c(SCC(=O)c2cc(C)n(CCOC)c2C)nc2sc(C)c(C)c2c1=O	-19	-33	0	42*	-39	2
CC(=O)c1c(-c2ccccc2)c2cc(Cl)ccc2[nH]c1=O	-19	2	67*	9	45	-4
C/C(CC(C)(C)C1CCCCC1)=N\NC(N)=S	9	9	16	10	-16	37*
CN1C(=S)SC(/[N+]([O-])=C\c2cccs2)C1(C)C (stereo unspecified)	7	-8	14	22	4	-3
O=C1C(=O)N(Cc2ccccc2)C(=O)N1CCN1C(=O)c2ccccc2C1=O	-21	-30	19	4	-8	19*
Cc1cc(=O)oc2cc(OCC(=O)Nc3ccccc3Br)ccc12	·	·	·	8	-2	·
Cc1cc(SCC(=O)N2CCC(c3noc4ccc(F)cc34)CC2)nc2ccccc12	-11	-27	49*	15	-38	-2
O=C(NCc1ccco1)C(Cc1ccccc1)NS(=O)(=O)c1cccc2nsnc12 (stereo unspecified)	-21	-18	51*	10	12	-9
CN(C)C(=O)c1nc2ccc(Cl)cn2c1CNCc1ccccc1OC(F)(F)F	-23	-13	19	8	16	4
Nc1nc(N)c2cc(Sc3ccc4ccccc4c3)ccc2n1	1	-1	1	53*	-44	-10
Cc1ccc(C#CC[N+]2(CC#Cc3ccc(C)cc3)CCCCC2)cc1	16	-5	14	2	-27	19*
CN(C)S(=O)(=O)c1ccc2c(c1)nc(CCC(=O)NCc1ccc(Cl)cc1)n2C	-9	-22	21	2	-16	-6
O=C(O)CCCNc1cc(N2CCC3(CC2)OCCO3)c2noc3c2c1C(=O)c1ccccc1-3	-11	0	65*	·	-28	-10
Cc1ccnc(N2C(=O)c3ccccc3C2Nc2ccccc2Cl)c1 (stereo unspecified)	-22	-51	16	9	48	1
[O-][n+]1onc2c1CCc1nnccc1-2	-2	-7	19	0	0	-7
COc1ccc2[nH]cc(C(O)CN3CCN(c4ccccc4)CC3)c2c1 (stereo unspecified)	·	·	·	8	-5	-2
SMILES	CHO parental Ca	OX1R antag-1	OX1R antag-2	EP2 antag	EP2 modulator	GPR7 antagonist
CCOc1ccccc1NC(=O)CSc1nc(Cc2ccccc2)nc2ccccc12	·	·	·	10	79*	·
CN(C)S(=O)(=O)c1cc(NC(=O)COC(=O)CCSc2ccc(Cl)cc2)ccc1Cl	-12	-26	18	9	-17	21*
Cc1cccc(NC(=S)NC2CC3CCCC(C2)N3Cc2ccco2)c1 (stereo unspecified)	-27	-20	31	6	-91	2
CC(C)=CCC[C@](C)(O[C@@H]1O[C@H](CO[C@@H]2OC[C@@H](O)[C@H](O)[C@H]2O)[C@@H](O)[C@H](O)[C@H]1O)C1CC[C@]2(C)C1[C@H](O)CC1[C@@]3(C)CC[C@H](O[C@@H]4O[C@H](CO)[C@@H](O)[C@H](O)[C@H]4O)C(C)(C)C3CC[C@]12C (stereo partly specified)	12	-7	4	·	·	·
O=C1CN2CCN(CC2)CC(=O)Nc2ccc(cc2)S(=O)(=O)c2ccc(cc2)NC(=O)CN2CCN(CC2)CC(=O)Nc2ccc(cc2)S(=O)(=O)c2ccc(cc2)N1	·	·	·	51*	13	·
Cc1ccc2cc(CN(Cc3ccccc3Cl)C(=O)NC3CCCCC3)c(=O)[nH]c2c1C	·	·	·	0	-26	·
CC(C)N1C(=O)C(O)(C2COC(C)(C)CC2=O)c2ccccc21 (stereo unspecified)	12	-11	8	12	9	-4
CC1CCCCC1NS(=O)(=O)c1ccc(S(=O)(=O)N2CCCCC2)cc1 (stereo unspecified)	·	·	·	13	-4	·
CC(NS(=O)(=O)c1cccc(S(=O)(=O)c2ccccc2)c1)C(=O)O (stereo unspecified)	4	7	6	2	-9	-2
O=C(CNC(=O)c1ccc(Cl)cc1)N/N=C/c1cccnc1	-19	-20	7	0	35	3
COc1ccc(N2C(=O)/C(=C/c3cccs3)C(=O)NC2=S)c(OC)c1	·	·	·	11	-105	·
COc1cc2c(cc1OC)CN(C(=O)c1ccc([N+](=O)[O-])o1)CC2	-19	-23	46*	9	-3	-2
Cc1ccc(S(=O)(=O)/N=C2/C=C(C3C(=O)CC(C)(C)CC3=O)C(=O)c3ccccc32)cc1	-12	-11	63*	4	36	0
Oc1ccc(-c2[nH]ncc2-c2cnn(-c3ccccc3)c2)c(O)c1	5	-1	12	13	-42	4
CCOc1ccc(NS(=O)(=O)c2ccc(C(=O)N3CC(C)OC(C)C3)cc2)cc1 (stereo unspecified)	42*	73*	0	·	·	·
O=C(OCC(=O)N1CCOCC1)c1cc2ccccc2oc1=O	-2	-11	46*	·	·	·
CC(C)(C)c1cc(NCCCn2ccnc2)n2ncc(-c3ccc(Cl)cc3)c2n1	-26	-30	6	13	40	1
COc1ccc(CC(=O)NC(C)c2nnc(SCCC(=O)Nc3ccccc3)n2C)cc1 (stereo unspecified)	-15	-15	2	8	-6	5
c1cc2[nH]snc2c2nc(C3CC3)nc12	-10	-10	46*	10	-29	-6
O=C(Nc1cccn(Cc2c(Cl)cccc2Cl)c1=O)c1c(Cl)cccc1Cl	3	8	56*	10	30	-13
Cc1ccc(O)c(CN(CCCn2ccnc2)Cc2ccccc2C)c1	·	·	·	8	4	·
CC[C@H](C)[C@H](NC(=O)c1ccc(Cl)cc1)C(=O)OCC(=O)c1ccc2c(c1)NC(=O)CO2	83*	59*	20	17	13	-9
COc1ccc(NC(=S)NC(NC(=O)c2cccc(Cl)c2)C(Cl)(Cl)Cl)c([N+](=O)[O-])c1 (stereo unspecified)	26*	7	31	9	-36	-4
COc1ccc(-c2n(CC(=O)OC3CC(C)CCC3C(C)C)c3ccccc3[n+]2C)cc1 (stereo unspecified)	·	·	·	17	-58	93*
